Article PMC4216218 (Journal of Medicinal Chemistry, 2014)
Where “and” joins values, the source holds several entries; their conditions need not be identical. Identical values can stand only once.

How the values were obtained:
[1] = target: DEGR-factor XIa (Homo sapiens, UniProt P03951); assay: Fluorescence-based binding affinity, dansyl fluorescence; conditions: saturating ligand, λEX 345 nm
[2] = target: factor XI (zymogen) (Homo sapiens, UniProt P03951); assay type: binding; conditions: intrinsic tryptophan fluorescence, pH 7.4, 37 °C
Chain of factor XI (zymogen) (P03951 19-625): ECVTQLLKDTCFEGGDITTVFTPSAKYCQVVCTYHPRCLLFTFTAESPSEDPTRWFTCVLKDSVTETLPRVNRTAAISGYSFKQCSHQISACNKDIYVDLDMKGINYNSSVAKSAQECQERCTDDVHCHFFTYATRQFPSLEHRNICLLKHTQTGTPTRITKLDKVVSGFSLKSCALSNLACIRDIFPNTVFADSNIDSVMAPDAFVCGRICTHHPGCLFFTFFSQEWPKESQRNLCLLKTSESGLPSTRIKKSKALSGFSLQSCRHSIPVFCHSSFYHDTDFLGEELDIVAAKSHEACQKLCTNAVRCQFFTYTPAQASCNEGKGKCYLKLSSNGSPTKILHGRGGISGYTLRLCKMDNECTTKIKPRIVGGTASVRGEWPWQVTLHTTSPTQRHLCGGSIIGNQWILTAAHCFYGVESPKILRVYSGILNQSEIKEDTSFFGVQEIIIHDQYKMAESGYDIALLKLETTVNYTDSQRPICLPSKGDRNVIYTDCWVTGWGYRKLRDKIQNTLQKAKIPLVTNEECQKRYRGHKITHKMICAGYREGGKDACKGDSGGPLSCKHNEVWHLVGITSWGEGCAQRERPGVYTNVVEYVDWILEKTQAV
Procedure, shortened: (§1)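 Human plasma factor XI or factor XIa (105 nM) was titrated at 37 °C with aliquots of 200–250 μM aqueous ligand in 50 mM Tris-HCl pH 7.4, 150 mM NaCl, 0.1% PEG8000. Intrinsic tryptophan fluorescence (λEX 280 nm) was followed. ΔF/F0 versus ligand concentration was fitted to a quadratic binding equation for KD and ΔFMAX.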

[3] = target: DEGR-FXIa (Homo sapiens, UniProt P03951); assay: Salt dependence of affinity of DEGR-FXIa; assay type: binding
Chain of DEGR-FXIa (P03951 19-387 limits assumed): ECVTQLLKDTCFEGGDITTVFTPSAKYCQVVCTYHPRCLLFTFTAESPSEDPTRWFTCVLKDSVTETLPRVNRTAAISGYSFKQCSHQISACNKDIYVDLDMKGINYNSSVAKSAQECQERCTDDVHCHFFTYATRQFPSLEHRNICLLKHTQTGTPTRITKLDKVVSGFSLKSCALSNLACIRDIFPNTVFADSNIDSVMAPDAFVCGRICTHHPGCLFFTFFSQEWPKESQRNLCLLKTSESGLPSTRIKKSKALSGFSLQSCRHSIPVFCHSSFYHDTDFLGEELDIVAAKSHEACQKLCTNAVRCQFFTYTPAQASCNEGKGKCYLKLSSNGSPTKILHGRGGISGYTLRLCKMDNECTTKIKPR
Chain of DEGR-FXIa (P03951 388-625 limits assumed): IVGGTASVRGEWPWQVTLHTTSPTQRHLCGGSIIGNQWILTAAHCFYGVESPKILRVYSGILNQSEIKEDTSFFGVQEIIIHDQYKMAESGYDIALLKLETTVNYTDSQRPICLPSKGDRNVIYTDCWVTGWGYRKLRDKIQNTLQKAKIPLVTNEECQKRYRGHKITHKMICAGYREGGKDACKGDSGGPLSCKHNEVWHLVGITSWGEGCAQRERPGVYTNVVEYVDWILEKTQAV
Procedure, shortened: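 DEGR-factor XIa (250 nM) was titrated with ligand solutions at 37 °C in 50 mM Tris-HCl pH 7.4, 0.1% PEG8000, at 25, 50, 100 or 150 mM NaCl. Dansyl fluorescence was read at 547 nm (excitation 345 nm), and a quadratic fit gave KD,obs. […] At least two experiments were run.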

[4] = target: human factor XIa (Homo sapiens, UniProt P03951); assay: Fluorescence-based binding affinity, intrinsic tryptophan fluorescence; conditions: pH 7.4, 37 °C
Chain of human factor XIa (P03951 19-387 limits assumed): as the sequence (P03951 19-387 limits assumed) above
Chain of human factor XIa (P03951 388-625 limits assumed): as the sequence (P03951 388-625 limits assumed) above
Procedure, shortened: as §1

Chain of DEGR-factor XIa (P03951 19-387 limits assumed): as the sequence (P03951 19-387 limits assumed) above
Chain of DEGR-factor XIa (P03951 388-625 limits assumed): as the sequence (P03951 388-625 limits assumed) above

heparin octasaccharide [H8]
blue-shift of emission wavelength of DEGR-FXIa [1]: ~3 nm | Kd [2]: 1800 ± 400 nM | Z (number of ion-pairs formed) ([3]; pH 7.4, 37 °C): 0.64 ± 0.04 | intercept of log KD,obs versus log[Na] ([3]; pH 7.4, 37 °C): –5.00 ± 0.04 | slope of log KD,obs versus log[Na] ([3]; pH 7.4, 37 °C): 0.52 ± 0.03 | ΔG0NI (binding energy due to nonionic forces) ([3]; pH 7.4, 37 °C): 7.08 kcal/mol and 7.1 ± 0.02 kcal/mol | ΔG0NI (nonionic binding energy contribution to the total) ([3]; pH 7.4, 37 °C): 90.5% | ΔG0I (binding energy due to ionic forces) ([3]; pH 7.4, I 0.15): 0.75 kcal/mol | Kd ([3]; read-out: KD,NI (nonionic affinity), dissociation constant at [Na+] = 1 M): 10100 ± 400 nM | Kd [4]: 900 ± 200 nM | ΔFMAX [4]: –68 ± 2%
